Reference: ChEMBL document CHEMBL1165943, “Design and synthesis of new anticancer pyrimidines with multiple-kinase inhibitory effect” (Bioorg Med Chem, 2010)

What was measured:
[1] = target: Focal adhesion kinase 1 (Homo sapiens) (UniProt Q05397); assay: Inhibition of PTK2 at 10 uM by HotSpot assay
[2] = target: Tyrosine-protein kinase Yes (Homo sapiens) (UniProt P07947); assay: Inhibition of YES1 at 10 uM by HotSpot assay
[3] = target: Protein-tyrosine kinase 2-beta (Homo sapiens) (UniProt Q14289); assay: Inhibition of PTK2B at 10 uM by HotSpot assay
Protein-tyrosine kinase 2-beta (Homo sapiens), sequence (Q14289 whole entry, looked up): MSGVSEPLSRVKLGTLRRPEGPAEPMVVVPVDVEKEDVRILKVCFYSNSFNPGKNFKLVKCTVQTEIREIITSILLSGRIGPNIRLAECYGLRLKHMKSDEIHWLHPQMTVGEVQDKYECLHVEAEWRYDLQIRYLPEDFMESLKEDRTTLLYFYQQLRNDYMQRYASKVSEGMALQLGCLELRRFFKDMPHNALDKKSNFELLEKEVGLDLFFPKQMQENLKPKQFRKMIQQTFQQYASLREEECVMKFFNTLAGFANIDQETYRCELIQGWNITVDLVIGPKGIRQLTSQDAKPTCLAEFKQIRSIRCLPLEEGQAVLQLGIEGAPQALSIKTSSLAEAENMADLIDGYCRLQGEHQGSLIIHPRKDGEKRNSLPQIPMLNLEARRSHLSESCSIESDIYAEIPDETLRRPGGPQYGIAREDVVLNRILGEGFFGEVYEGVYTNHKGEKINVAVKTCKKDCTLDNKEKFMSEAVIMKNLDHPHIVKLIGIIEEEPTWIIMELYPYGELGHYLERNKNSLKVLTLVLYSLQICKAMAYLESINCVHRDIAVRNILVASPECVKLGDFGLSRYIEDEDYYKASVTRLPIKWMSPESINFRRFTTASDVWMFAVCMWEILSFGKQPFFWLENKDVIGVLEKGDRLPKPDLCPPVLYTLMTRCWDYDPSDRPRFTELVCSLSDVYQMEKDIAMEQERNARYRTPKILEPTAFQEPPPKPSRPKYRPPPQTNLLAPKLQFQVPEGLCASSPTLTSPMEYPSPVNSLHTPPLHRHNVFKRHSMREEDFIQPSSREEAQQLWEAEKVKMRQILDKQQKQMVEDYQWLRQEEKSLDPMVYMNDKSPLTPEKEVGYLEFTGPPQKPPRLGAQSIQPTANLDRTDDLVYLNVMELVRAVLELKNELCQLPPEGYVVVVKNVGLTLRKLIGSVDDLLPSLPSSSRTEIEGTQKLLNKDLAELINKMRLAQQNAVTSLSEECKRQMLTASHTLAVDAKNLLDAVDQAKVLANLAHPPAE

[4] = target: Tyrosine-protein kinase JAK3 (Homo sapiens) (UniProt P52333); assay: Inhibition of JAK3 at 10 uM by HotSpot assay
Tyrosine-protein kinase JAK3 (Homo sapiens), sequence (P52333 whole entry): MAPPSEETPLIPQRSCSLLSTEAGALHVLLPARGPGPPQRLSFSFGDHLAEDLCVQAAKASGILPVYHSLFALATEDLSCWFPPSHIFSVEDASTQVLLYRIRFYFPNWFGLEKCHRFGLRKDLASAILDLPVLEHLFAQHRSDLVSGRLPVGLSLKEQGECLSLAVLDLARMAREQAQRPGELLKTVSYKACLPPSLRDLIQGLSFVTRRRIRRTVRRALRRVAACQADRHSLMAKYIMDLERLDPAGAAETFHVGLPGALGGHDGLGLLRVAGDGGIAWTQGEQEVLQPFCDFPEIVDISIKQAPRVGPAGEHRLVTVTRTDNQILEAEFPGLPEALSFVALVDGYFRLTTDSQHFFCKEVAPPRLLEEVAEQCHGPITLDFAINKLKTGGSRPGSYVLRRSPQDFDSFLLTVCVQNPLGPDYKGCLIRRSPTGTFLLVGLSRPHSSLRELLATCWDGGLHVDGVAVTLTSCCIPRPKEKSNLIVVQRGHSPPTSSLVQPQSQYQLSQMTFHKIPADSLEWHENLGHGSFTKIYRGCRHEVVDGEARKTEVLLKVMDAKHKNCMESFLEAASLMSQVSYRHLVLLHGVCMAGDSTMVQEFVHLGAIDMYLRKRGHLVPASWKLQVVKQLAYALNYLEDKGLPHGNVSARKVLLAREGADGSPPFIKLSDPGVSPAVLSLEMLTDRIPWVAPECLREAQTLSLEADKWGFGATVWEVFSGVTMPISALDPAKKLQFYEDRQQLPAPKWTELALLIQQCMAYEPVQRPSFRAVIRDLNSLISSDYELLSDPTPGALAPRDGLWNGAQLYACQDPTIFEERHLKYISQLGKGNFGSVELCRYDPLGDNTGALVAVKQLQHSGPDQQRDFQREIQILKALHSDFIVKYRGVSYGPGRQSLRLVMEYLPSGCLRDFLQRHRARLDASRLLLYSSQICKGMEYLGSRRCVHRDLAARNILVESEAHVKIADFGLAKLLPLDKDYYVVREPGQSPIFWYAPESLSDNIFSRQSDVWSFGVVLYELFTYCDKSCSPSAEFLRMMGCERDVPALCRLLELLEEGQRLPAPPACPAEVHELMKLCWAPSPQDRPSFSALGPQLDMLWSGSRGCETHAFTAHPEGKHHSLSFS

[5] = target: [Pyruvate dehydrogenase (acetyl-transferring)] kinase isozyme 1, mitochondrial (Homo sapiens) (UniProt Q15118); assay: Inhibition of PDK1 at 10 uM by HotSpot assay
[6] = target: Tyrosine-protein kinase Fyn (Homo sapiens) (UniProt P06241); assay: Inhibition of FYN at 10 uM by HotSpot assay
Tyrosine-protein kinase Fyn (Homo sapiens), sequence (P06241 2-537 limits assumed): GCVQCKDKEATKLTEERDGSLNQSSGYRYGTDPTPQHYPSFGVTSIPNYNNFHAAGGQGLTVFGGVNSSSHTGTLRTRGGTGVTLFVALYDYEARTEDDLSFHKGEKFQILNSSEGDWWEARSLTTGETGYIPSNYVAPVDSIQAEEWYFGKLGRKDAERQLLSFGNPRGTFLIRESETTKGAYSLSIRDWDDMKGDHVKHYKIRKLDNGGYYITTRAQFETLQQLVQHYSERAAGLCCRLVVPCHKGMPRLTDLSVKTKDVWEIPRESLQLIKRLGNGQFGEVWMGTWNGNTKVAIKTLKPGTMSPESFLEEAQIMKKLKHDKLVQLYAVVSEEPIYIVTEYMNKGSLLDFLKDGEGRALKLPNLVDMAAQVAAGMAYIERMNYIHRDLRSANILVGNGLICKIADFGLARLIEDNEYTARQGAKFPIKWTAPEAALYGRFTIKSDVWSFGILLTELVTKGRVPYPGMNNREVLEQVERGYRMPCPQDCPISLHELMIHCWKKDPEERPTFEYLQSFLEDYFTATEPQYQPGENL

[7] = target: Dual specificity mitogen-activated protein kinase kinase 1 (Homo sapiens) (UniProt Q02750); assay: Inhibition of MEK1 at 10 uM by HotSpot assay
[8] = target: Homeodomain-interacting protein kinase 1 (Homo sapiens) (UniProt Q86Z02); assay: Inhibition of HIPK1 at 10 uM by HotSpot assay
Homeodomain-interacting protein kinase 1 (Homo sapiens), sequence (Q86Z02 whole entry, looked up): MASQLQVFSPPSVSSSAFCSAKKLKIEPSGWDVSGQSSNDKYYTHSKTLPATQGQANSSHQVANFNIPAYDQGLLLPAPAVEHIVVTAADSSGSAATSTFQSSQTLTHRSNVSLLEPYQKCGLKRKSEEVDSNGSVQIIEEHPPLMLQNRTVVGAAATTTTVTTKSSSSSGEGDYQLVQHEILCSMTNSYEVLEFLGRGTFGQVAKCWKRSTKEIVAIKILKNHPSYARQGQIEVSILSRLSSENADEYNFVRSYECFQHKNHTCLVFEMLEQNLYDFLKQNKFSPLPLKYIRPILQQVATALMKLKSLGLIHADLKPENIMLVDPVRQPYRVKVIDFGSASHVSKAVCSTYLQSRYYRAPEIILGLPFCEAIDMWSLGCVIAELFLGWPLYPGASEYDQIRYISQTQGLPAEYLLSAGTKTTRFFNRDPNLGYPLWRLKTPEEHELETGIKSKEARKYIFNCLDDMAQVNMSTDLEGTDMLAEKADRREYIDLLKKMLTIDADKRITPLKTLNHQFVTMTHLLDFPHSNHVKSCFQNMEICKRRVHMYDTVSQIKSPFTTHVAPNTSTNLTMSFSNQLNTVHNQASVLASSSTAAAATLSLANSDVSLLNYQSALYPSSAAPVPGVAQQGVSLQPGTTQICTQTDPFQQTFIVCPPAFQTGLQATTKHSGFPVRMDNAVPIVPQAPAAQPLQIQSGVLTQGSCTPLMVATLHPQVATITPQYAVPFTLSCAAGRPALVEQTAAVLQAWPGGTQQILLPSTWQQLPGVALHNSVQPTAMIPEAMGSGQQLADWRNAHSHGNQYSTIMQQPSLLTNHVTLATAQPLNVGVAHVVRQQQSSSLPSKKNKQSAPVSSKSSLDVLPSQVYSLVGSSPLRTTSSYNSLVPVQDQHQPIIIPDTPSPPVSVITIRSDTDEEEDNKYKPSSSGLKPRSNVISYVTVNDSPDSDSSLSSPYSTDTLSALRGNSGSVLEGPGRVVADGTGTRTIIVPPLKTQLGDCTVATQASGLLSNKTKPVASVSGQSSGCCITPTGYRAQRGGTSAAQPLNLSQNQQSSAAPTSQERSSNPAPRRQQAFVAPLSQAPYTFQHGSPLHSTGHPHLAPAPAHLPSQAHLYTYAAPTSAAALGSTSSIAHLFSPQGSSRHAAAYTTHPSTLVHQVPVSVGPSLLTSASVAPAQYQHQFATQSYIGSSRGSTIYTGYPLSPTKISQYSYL

[9] = target: Serine/threonine-protein kinase B-raf (Homo sapiens) (UniProt P15056); assay: Inhibition of B-Raf at 10 uM by HotSpot assay
[10] = target: Mitogen-activated protein kinase 14 (Homo sapiens) (UniProt Q16539); assay: Inhibition of p38alpha at 10 uM by HotSpot assay
[11] = target: Tyrosine-protein kinase Lyn (Homo sapiens) (UniProt P07948); assay: Inhibition of LYN at 10 uM by HotSpot assay
[12] = target: Mitogen-activated protein kinase 8 (Homo sapiens) (UniProt P45983); assay: Inhibition of JNK1 at 10 uM by HotSpot assay
[13] = target: BDNF/NT-3 growth factors receptor (Homo sapiens) (UniProt Q16620); assay: Inhibition of NTRK2 at 10 uM by HotSpot assay
BDNF/NT-3 growth factors receptor (Homo sapiens), sequence (Q16620 32-822 limits assumed): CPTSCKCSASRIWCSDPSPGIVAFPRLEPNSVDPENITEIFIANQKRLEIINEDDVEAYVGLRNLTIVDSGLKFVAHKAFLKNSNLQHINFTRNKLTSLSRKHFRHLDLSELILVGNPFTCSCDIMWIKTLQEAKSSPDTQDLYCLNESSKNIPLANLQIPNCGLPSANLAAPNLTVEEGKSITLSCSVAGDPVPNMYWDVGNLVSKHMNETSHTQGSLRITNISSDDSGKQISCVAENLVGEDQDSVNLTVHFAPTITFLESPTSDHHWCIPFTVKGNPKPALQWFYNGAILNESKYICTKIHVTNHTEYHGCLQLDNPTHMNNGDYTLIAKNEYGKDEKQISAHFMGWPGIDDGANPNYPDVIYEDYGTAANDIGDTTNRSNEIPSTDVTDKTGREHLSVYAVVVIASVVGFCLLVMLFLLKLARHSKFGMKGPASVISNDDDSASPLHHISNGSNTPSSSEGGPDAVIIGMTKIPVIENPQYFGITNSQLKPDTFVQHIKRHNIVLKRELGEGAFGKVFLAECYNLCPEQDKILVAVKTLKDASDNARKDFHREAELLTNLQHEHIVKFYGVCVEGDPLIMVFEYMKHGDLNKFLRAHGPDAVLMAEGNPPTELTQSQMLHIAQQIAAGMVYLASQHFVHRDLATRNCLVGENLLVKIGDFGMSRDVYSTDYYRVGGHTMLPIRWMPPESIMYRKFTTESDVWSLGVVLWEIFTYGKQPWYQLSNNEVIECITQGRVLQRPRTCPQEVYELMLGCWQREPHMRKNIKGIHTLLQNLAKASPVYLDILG

[14] = target: Aurora kinase A (Homo sapiens) (UniProt O14965); assay: Inhibition of Aurora A at 10 uM by HotSpot assay
Aurora kinase A (Homo sapiens), sequence (O14965 whole entry): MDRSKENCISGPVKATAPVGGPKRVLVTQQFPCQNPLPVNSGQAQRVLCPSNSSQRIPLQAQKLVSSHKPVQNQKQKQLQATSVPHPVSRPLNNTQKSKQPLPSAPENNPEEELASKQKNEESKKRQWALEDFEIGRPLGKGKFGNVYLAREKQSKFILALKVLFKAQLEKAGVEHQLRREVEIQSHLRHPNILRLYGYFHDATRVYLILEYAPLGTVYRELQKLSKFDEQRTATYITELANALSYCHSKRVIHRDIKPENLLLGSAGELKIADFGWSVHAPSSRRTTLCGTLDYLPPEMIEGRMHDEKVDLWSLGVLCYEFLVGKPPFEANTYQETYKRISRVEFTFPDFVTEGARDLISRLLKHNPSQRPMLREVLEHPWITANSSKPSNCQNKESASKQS

[15] = target: Myotonin-protein kinase (Homo sapiens) (UniProt Q09013); assay: Inhibition of DMPK at 10 uM by HotSpot assay
[16] = target: Serine/threonine-protein kinase pim-1 (Homo sapiens) (UniProt P11309); assay: Inhibition of PIM1 at 10 uM by HotSpot assay
A549 = assay: Cytotoxicity against human A549 cells assessed as cell growth at 0.001 uM after 48 hrs by sulforhodamine B assay; type: functional; settings: A549, 48 h, read-out: Activity
SR [17] = assay: Cytotoxicity against human SR cells assessed as cell growth at 0.01 uM after 48 hrs by sulforhodamine B assay; type: functional; settings: read-out: Activity
CCRF-CEM [18] = assay: Growth inhibition of human CCRF-CEM cells after 48 hrs by sulforhodamine B assay; type: functional
Outline: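 Five-dose SRB assay. Cells in RPMI 1640 with 5% FBS and 2 mM L-glutamine were seeded at 5,000–40,000 cells/well, with a TCA-fixed time-zero plate (Tz) taken at 24 h. Compound stocks were in DMSO, serially diluted 10-fold or ½-log to five concentrations, and incubated 48 h at 37 °C. Plates were stained with SRB and read at 515 nm. IC₅₀ was taken where [(Ti−Tz)/(C−Tz)]×100 = 50.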

PC-3 = assay: Cytotoxicity against human PC3 cells assessed as cell growth at 100 nM after 48 hrs by sulforhodamine B assay; type: functional; settings: PC-3, 48 h, read-out: Activity
SK-MEL-28 [19] = assay: Cytotoxicity against human SK-MEL-28 cells assessed as cell growth at 0.001 uM after 48 hrs by sulforhodamine B assay; type: functional; settings: SK-MEL-28, 48 h, read-out: Activity
SK-MEL-28 [20] = assay: Cytotoxicity against human SK-MEL-28 cells assessed as cell growth at 0.01 uM after 48 hrs by sulforhodamine B assay; type: functional; settings: SK-MEL-28, 48 h, read-out: Activity
NCI-H226 [21] = assay: Cytotoxicity against human NCI-H226 cells assessed as cell growth at 1 uM after 48 hrs by sulforhodamine B assay; type: functional; settings: NCI-H226, 48 h, read-out: Activity
CCRF-CEM [22] = assay: Cytotoxicity against human CCRF-CEM cells assessed as cell growth at 10 uM after 48 hrs by sulforhodamine B assay; type: functional; settings: read-out: Activity
SN12C = assay: Cytotoxicity against human SN12C cells assessed as cell growth at 10 uM after 48 hrs by sulforhodamine B assay; type: functional; settings: read-out: Activity
HOP-92 = assay: Cytotoxicity against human HOP92 cells assessed as cell growth at 100 nM after 48 hrs by sulforhodamine B assay; type: functional; settings: HOP-92, 48 h, read-out: Activity
HOP-62 = assay: Cytotoxicity against human HOP62 cells assessed as cell growth at 0.001 uM after 48 hrs by sulforhodamine B assay; type: functional; settings: HOP-62, 48 h, read-out: Activity
MCF7 = assay: Cytotoxicity against human MCF7 cells assessed as cell growth at 0.01 uM after 48 hrs by sulforhodamine B assay; type: functional; settings: MCF7, 48 h, read-out: Activity
SR [23] = assay: Growth inhibition of human SR cells after 48 hrs by sulforhodamine B assay; type: functional
Outline: (§1)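 Cells grown in RPMI 1640 with 5% FBS and 2 mM L-glutamine, seeded at 5,000–40,000 cells/well according to doubling time. After 24 h, time-zero plates are TCA-fixed. Five concentrations (10-fold or ½log dilutions, DMSO stocks) are applied for 48 h at 37 °C, 5% CO₂. Cells are TCA-fixed, SRB-stained and read at 515 nm. IC₅₀ is taken from [(Ti−Tz)/(C−Tz)]×100 = 50.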

RXF 393 [24] = assay: Cytotoxicity against human RXF393 cells assessed as cell growth at 10 uM after 48 hrs by sulforhodamine B assay; type: functional; settings: RXF 393, 48 h, read-out: Activity
SR [25] = assay: Cytotoxicity against human SR cells assessed as cell growth at 10 uM after 48 hrs by sulforhodamine B assay; type: functional; settings: read-out: Activity
[26] = Cytotoxicity against human RPMI8266 cells assessed as cell growth at 0.01 uM after 48 hrs by sulforhodamine B assay; type: functional; settings: read-out: Activity
[27] = Cytotoxicity against human RPMI8266 cells assessed as cell growth at 1 uM after 48 hrs by sulforhodamine B assay; type: functional; settings: read-out: Activity
NCI-H226 [28] = assay: Cytotoxicity against human NCI-H226 cells assessed as cell growth at 0.001 uM after 48 hrs by sulforhodamine B assay; type: functional; settings: NCI-H226, 48 h, read-out: Activity
RXF 393 [29] = assay: Cytotoxicity against human RXF393 cells assessed as cell growth at 100 nM after 48 hrs by sulforhodamine B assay; type: functional; settings: RXF 393, 48 h, read-out: Activity
NCI-H226 [30] = assay: Growth inhibition of human NCI-H226 cells after 48 hrs by sulforhodamine B assay; type: functional; settings: NCI-H226, 48 h; outline: as §1
[31] = read-out: LC50 (the source's name)

CC(=O)Nc1cccc(-c2ccc(-c3ccnc(NC(=O)Nc4cc(C(F)(F)F)cc(C(F)(F)F)c4)n3)cn2)c1.Cl
inhibition [1]: < 50%
inhibition [2]: < 50%
inhibition [3]: < 50%
inhibition [4]: < 50%
inhibition [5]: < 50%
inhibition [6]: 50%
inhibition [7]: < 50%
inhibition [8]: < 50%
inhibition [9]: < 50%
inhibition [10]: < 50%
inhibition [11]: < 50%
inhibition [12]: < 50%
inhibition [13]: < 50%
inhibition [14]: 60%
inhibition [15]: < 50%
inhibition [16]: 60%

CC(=O)c1ccccc1-c1ccc(-c2ccnc(NC(=O)Nc3cc(N4CCOCC4)cc(C(F)(F)F)c3)n2)cn1
growth at 0.001 µM (A549): 94%
growth at 0.01 µM (SR [17]): 89%
GI50 (CCRF-CEM [18]): > 100 µM
TGI (CCRF-CEM [18]): > 100 µM
CC50 (CCRF-CEM [18]; [31]): > 100 µM
growth at 0.1 µM (PC-3): 92%
growth at 0.001 µM (SK-MEL-28 [19]): 100%
growth at 0.01 µM (SK-MEL-28 [20]): 107%
growth at 1 µM (NCI-H226 [21]): 53%
growth at 10 µM (CCRF-CEM [22]): 97%
growth at 10 µM (SN12C): 79%
growth at 0.1 µM (HOP-92): 91%
growth at 0.001 µM (HOP-62): 103%
growth at 0.01 µM (MCF7): 101%
GI50 (SR [23]): > 100 µM
TGI (SR [23]): > 100 µM
CC50 (SR [23]; [31]): > 100 µM
growth at 10 µM (RXF 393 [24]): -16%
growth at 10 µM (SR [25]): 107%
growth at 0.01 µM [26]: 104%
growth at 1 µM [27]: 78%
growth at 0.001 µM (NCI-H226 [28]): 105%
growth at 0.1 µM (RXF 393 [29]): 82%
GI50 (NCI-H226 [30]): > 100 µM
TGI (NCI-H226 [30]): > 100 µM
CC50 (NCI-H226 [30]; [31]): > 100 µM
